High-throughput results from PubChem.
NR2E3 ag-1 = NR2E3 agonists in two-hybrid cells, primary screen, cell-based, luminescence, CHO-S, Gal4-NCOR/VP16-NR2E3; luciferase; inhibition of corepressor binding, % at 3.98 µM; 360,000 compounds, 0.35% hits; AID 602229, 2012;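 active = inhibition above the mean of all tested compounds plus 3 SD, cut at about 70% in these data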;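 note: 0% = DMSO with NR2E3 transfected cells and 100% = cells lacking NR2E3 construct; higher means lower luciferase signal from less NR2E3 corepressor binding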
DAX1 inh-1 = DAX1 (NR0B1) inhibitors, primary screen, cell-based, HEK293, Gal4-DAX1, luciferase luminescence; 340,000 compounds, 0.99% hits; HEK293 Gal4-DAX1 luciferase reporter; inhibition, % at 6.75 µM; Nuclear receptor subfamily 0 group B member 1 (Homo sapiens), P51843;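 active = inhibition above the mean over all tested compounds plus 3 SD, cut at about 4.2% in these data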;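 note: 0% = DAX1-transfected cells with DMSO and 100% = empty-vector control cells with DMSO; inhibition shows as a rise in luminescence from relieved DAX1 repression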
Target sequence (P51843 207-470 limits assumed): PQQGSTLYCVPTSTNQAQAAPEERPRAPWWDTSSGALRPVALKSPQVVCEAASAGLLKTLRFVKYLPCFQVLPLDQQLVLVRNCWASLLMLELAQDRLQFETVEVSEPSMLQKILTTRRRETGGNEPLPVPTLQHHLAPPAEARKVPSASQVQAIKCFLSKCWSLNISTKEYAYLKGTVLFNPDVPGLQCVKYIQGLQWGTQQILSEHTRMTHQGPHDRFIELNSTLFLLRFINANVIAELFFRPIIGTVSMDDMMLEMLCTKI
SMARCA2 activ = SMARCA2 (BRM) function activators, primary screen, cell-based, luminescence, high throughput; activation, % at 9.1 µM; MG213 cells, MMTV-luciferase reporter, dexamethasone, overnight; 370,000 compounds, 1% hits; in the data active = activation above about 7.8%;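 note: 0% = vehicle wells and 100% = reference activator wells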
JMJD2C inh = inhibitors of GASC-1 histone demethylase, primary screen, biochemical, fluorescence, DELFIA europium; GST-JMJD2C(1-420) H3K9me3 demethylation; 330,000 compounds, 0.069% hits; Lysine-specific demethylase 4C (Homo sapiens), Q9H3R0; AID 2099, 2009; inhibition, % at 2.35 µM;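 active = more than half of a compound's replicate wells show inhibition beyond 50%, single wells judged on their own value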;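 note: signal counts dimethyl H3K9 product captured on neutravidin plate; 0% = median of DMSO wells and 100% = 0.3 times that DMSO median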
DAX1 inh-2 = DAX1 (NR0B1) inhibitors on StAR promoter, primary screen, cell-based, luminescence, SF-1 (NR5A1), full-length DAX-1; 370,000 compounds, 1.1% hits; HEK293T StAR-luciferase reporter, SF-1/DAX-1 repression relief; inhibition, % at 6.8 µM;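 active = inhibition above the mean over all tested compounds plus 3 SD, cut at about 3.6% in these data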;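 note: 0% = DAX-1 cells with DMSO and 100% = cells lacking DAX-1 with DMSO; higher inhibition means more luminescence from relief of DAX-1 repression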
NR2E3 ag-2 = inhibitors of NR2E3-RetCOR corepressor binding, primary screen, NR2E3 agonist project, biochemical, TR-FRET, GST-NR2E3, biotin-RetCOR; Photoreceptor-specific nuclear receptor (Homo sapiens), Q9Y5X4; 1536-well; inhibition of corepressor binding, % at 4.78 µM; 320,000 compounds, 0.12% hits; AID 2300, 2010;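 active = percent inhibition above the cutoff of mean plus 3 SD of all tested compounds, set per screening campaign, cut at about 20% in these data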;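 note: 0% = DMSO wells and 100% = biotin wells as full block of FRET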
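Test system – NR2E3–RetCOR corepressor complex · Quantity – NR2E3 fusion 1.35 nM · Buffer or medium – Tris pH 7.5 · Incubation – Compound–protein incubation for 5 h at 4 °C · Technique – TR-FRET, Eu(K)-anti-GST donor, streptavidin-D2 acceptor, ex 340, em 617/671 nm · Evaluation – percent inhibition of 671/617 nm emission ratio versus biotin and DMSO controls · Plate – 1536-well format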
SMARCA2 act conf = SMARCA2 (BRM) function activators, confirmation, cell-based, luminescence, triplicate; shares compounds with SMARCA2 activ; MG213 cells, MMTV-luciferase with dexamethasone, overnight; MG213 cells expressing E1A, Rb sequestered; DMSO wells 0%, reference activator 100%; activation, % at 9.1 µM; 3,500 compounds, 30% hits; AID 652260, 2013;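 active = activation above its plate's cutoff, the mean activation of tested wells plus 3 SD, cut at about 7.9% in these data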
GAL4-VP16 Luc = GAL4-VP16 luciferase reporter activation, counter-screen for SMARCA2 (BRM) activator project, cell-based, pG5luc, luminescence, high throughput | 3,500 compounds, 41% hits | AID 686939, 2013 | shares compounds with SMARCA2 activ | HEK293 GAL4-VP16 pG5luc reporter; scaled: DMSO wells 0%, SAHA wells 100% | activation, % at 9.1 µM;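 active = activation above the solvent-only control well mean plus 3 SD, averaged across control plates, cut at about 5.2% in these data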
Starred values were filed as active, the others as inactive; . = no result shown. Only some compounds are listed: those with a hit (about 3.2% of all), similar ones and a draw of the others.

SMILES	NR2E3 ag-1	DAX1 inh-1	SMARCA2 activ	JMJD2C inh	DAX1 inh-2	NR2E3 ag-2	SMARCA2 act conf	GAL4-VP16 Luc
Cc1ccccc1C(=O)NC(CC(C)C)C(=O)OCc1cc(=O)n2cc(Br)ccc2n1 (stereo not drawn)	-99.9	1.6	9.4*	4.2	2.9	-2.5	4.6	8.8*
CCC(=O)NC1=C(Nc2ccc(N)cc2)C(=O)c2ccccc2C1=O	-127.5	2.6	9.0*	4.5	1.8	-18.4	7.5	11.0*
CCN(CC)CCCn1c2c(c(SCC(=O)Nc3cccc(C(C)=O)c3)nc1=O)CCC2	-19.5	-0.7	0.4	-17.2	1.0	-0.6	.	.
COc1cc(/C=N\Nc2cc(=O)n(C)c(=O)n2C)ccc1O	-19.3	-0.3	0.0	-11.2	-1.1	1.2	.	.
CCc1nc(SCc2cc(Cl)ccc2OC)n[nH]1	-17.1	-0.2	9.4*	-10.4	-0.5	-4.8	-1.1	0.0
CCOc1ccc(S(=O)(=O)Nc2cc(S(=O)(=O)N3CCOCC3)ccc2OC)cc1	8.3	-0.5	-3.1	4.3	-0.8	-4.8	.	.
CCOC(=O)C1=NN(c2ccc(F)cc2)C2=NC(C)=C(C(=O)OC)C(c3cccs3)N12 (stereo not drawn)	-25.1	-0.1	8.8*	-5.2	-0.3	-0.7	-2.5	3.2
Nc1nc(SCC(=O)N2CCCc3ccccc32)n[nH]1	-7.0	0.8	3.0	1.3	1.7	.	.	.
CC(=O)Oc1ccc(-c2ccc(C(=O)NCCc3ccc(S(N)(=O)=O)cc3)cc2)cc1	-22.3	0.0	1.1	1.3	0.2	-1.3	.	.
O=S(=O)(c1ccc(F)c(F)c1F)N1CCN(c2ncnc3sccc23)CC1	21.6	-3.8	-2.2	-15.1	-6.5	.	.	.
CCCC1CCC2(CCC(=O)N2CCOC)CC1 (stereo not drawn)	.	.	-3.5	.	1.7	.	.	.
CC(C)c1ccc(/C=N/NC(=O)c2c(Cl)cnn2C)cc1	-43.3	-0.6	10.8*	2.0	3.1	-0.5	15.5*	3.6
CC(=O)Oc1cc2c(s1)CCN(C(C(=O)C1CC1)c1ccccc1F)C2 (stereo not drawn)	.	.	4.6	.	0.0	.	.	.
COC(=O)C12CCCN1C1C(=O)N(Cc3ccc(C(N)=O)cc3)CC1C2 (stereo not drawn)	.	.	-0.9	.	-0.5	.	.	.
c1ccc(CSc2ccc(-c3ccc4c(c3)OCO4)nn2)cc1	-36.4	0.6	10.9*	0.8	1.0	-3.3	7.9*	5.0
CCOC(=O)/C(C#N)=C/c1c(Oc2cc(C)cc(C)c2)nc2ccccn2c1=O	13.8	0.2	8.2*	7.6	0.8	-0.3	-3.1	0.1
Cc1cc(C(=O)O)cc(S(=O)(=O)Nc2c(C)nn(C)c2C)c1C	-17.0	1.4	9.4*	0.9	0.0	.	-1.8	-0.1
COc1ccc(C2=Nn3c(nnc3-c3ccncc3)SC2)cc1OC	16.5	0.2	8.6*	14.8	-1.1	3.3	2.8	4.4
CCOc1ccccc1N1CCN(C(=S)NCc2ccco2)CC1	4.9	-0.3	8.1*	1.9	0.1	1.6	1.3	0.3
C/C(N)=C(/C#N)C(=O)CSc1cc(C)c2cc(C)cc(C)c2n1	-5.4	-0.1	8.5*	5.2	-0.3	1.6	-2.0	-1.0
